Laboratory results: ChEMBL document CHEMBL3734689, “Enzyme kinetics and inhibition of histone acetyltransferase KAT8” (Eur J Med Chem, 2015)
The source made the active and inactive calls. No cut-off for these calls is given here.

Tests used:
[1] = target: T1, Histone acetyltransferase KAT8 (Homo sapiens) (UniProt Q9H7Z6); assay: Inhibition of recombinant N-terminal His6-tagged KAT8 (unknown origin) expressed in Escherichia Coli BL21 DE3 cells assessed as reduction of Co A level using histone H4 substrate at 400 uM after 15 mins by CPM fluorescence assay
T1 sequence (whole entry): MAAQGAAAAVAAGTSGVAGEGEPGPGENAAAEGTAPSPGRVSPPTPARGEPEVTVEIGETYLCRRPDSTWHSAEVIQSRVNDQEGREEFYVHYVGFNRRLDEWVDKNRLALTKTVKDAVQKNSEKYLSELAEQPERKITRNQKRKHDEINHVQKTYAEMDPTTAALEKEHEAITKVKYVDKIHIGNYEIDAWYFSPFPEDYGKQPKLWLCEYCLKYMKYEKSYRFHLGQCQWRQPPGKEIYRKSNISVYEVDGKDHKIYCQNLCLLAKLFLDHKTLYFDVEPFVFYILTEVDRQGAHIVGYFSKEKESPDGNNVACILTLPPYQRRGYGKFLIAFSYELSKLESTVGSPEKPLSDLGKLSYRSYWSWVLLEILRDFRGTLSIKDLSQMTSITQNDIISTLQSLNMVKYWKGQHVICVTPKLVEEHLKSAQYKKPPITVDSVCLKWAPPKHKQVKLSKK

[2] = target: T1, Histone acetyltransferase KAT8 (Homo sapiens); assay: Inhibition of recombinant N-terminal His6-tagged KAT8 (unknown origin) expressed in Escherichia Coli BL21 DE3 cells assessed as reduction of Co A level using histone H4 substrate after 15 mins by CPM fluorescence assay
[3] = target: Histone acetyltransferase p300 (Homo sapiens) (UniProt Q09472); assay: Inhibition of human recombinant Histone acetyltransferase p300 catalytic domain (1284-1672 residues) using [3H]Acetyl-CoA and histone H3 substrate at 50 uM after 1 hr by liquid scintillation counting
Sequence of Histone acetyltransferase p300 (Homo sapiens) (Q09472 whole entry, the tested form may be a part): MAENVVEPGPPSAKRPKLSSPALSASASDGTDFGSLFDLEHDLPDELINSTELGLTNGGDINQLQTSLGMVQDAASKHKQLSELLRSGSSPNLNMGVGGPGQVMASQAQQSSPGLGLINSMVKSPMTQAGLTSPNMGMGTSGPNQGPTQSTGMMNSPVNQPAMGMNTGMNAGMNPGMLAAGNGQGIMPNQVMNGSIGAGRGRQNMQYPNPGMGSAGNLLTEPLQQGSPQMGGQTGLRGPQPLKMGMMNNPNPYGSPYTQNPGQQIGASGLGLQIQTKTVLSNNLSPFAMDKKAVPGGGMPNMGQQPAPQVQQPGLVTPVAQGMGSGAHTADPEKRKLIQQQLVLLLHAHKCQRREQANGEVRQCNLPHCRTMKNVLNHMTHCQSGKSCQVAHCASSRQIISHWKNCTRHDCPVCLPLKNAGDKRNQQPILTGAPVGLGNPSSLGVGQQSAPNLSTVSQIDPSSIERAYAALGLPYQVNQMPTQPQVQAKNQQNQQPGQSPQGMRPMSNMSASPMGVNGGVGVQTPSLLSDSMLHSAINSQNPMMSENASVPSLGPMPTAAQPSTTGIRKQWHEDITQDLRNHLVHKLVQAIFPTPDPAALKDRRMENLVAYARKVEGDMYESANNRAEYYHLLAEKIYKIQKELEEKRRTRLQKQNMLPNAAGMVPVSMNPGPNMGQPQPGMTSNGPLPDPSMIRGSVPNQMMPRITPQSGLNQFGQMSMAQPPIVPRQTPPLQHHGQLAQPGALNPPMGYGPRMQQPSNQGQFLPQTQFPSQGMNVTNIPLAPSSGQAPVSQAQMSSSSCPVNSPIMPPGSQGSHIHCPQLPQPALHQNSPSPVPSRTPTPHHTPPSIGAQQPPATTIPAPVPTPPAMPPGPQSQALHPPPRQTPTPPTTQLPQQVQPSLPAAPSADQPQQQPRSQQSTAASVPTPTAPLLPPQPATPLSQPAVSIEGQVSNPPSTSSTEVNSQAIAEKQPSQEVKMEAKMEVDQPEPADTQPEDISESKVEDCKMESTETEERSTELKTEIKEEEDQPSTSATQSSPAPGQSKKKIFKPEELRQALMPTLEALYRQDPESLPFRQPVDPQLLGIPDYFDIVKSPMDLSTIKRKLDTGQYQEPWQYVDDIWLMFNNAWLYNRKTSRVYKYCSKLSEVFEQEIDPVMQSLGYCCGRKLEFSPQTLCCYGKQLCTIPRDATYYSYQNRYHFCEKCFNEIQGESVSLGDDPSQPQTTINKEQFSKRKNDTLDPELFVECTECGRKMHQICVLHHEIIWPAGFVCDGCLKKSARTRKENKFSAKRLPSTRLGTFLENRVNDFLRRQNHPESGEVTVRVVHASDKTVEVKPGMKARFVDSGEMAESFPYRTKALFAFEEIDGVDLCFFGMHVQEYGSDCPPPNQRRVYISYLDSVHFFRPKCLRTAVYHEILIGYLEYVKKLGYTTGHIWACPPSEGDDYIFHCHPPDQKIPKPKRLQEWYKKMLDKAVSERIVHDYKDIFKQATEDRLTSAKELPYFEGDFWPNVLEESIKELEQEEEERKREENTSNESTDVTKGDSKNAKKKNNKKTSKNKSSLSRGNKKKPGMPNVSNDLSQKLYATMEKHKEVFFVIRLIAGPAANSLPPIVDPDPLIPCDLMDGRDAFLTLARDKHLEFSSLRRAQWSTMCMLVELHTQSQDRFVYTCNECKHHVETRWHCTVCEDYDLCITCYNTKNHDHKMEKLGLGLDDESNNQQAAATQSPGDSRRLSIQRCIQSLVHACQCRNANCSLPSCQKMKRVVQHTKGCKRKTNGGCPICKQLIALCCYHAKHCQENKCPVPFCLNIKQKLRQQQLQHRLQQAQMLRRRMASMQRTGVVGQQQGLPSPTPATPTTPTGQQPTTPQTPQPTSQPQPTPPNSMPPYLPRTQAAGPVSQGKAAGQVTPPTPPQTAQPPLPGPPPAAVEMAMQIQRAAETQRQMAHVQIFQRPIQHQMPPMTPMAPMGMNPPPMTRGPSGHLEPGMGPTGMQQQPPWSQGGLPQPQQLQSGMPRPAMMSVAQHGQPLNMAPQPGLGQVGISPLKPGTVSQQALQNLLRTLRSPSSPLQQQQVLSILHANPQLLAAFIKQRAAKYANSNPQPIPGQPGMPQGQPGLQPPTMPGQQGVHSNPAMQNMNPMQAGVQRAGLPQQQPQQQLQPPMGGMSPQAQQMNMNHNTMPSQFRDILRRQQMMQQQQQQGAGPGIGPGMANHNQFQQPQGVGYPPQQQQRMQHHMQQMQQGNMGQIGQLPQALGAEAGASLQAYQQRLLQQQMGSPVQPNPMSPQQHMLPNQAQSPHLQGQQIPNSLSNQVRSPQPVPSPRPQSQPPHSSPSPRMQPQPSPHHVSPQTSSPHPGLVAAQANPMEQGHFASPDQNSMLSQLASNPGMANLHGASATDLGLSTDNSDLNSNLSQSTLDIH
Method in brief: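 p300 activity was measured by radiolabel transfer to the histone substrate. Compounds were tested at a single 50 µM concentration, and the value is the percent inhibition.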

[4] = target: Histone acetyltransferase p300 (Homo sapiens) (UniProt Q09472); assay: Inhibition of human recombinant Histone acetyltransferase p300 catalytic domain (1284-1672 residues) using [3H]Acetyl-CoA and histone H3 substrate at 200 uM after 1 hr by liquid scintillation counting

SMILES	inhibition [1]	logIC50 [2]	inhibition [3]	inhibition [4]
CCCCCc1cccc(O)c1C(=O)O	inactive	> 2.8	inactive	inactive
O=C(O)c1c(O)cccc1CCCCCCCCCCCO	> 50%	2.72	inactive	inactive
CC1=NN(c2ccc(C(=O)O)cc2)C(=O)/C1=C/c1ccc(-c2cc(C)c(C)cc2[N+](=O)[O-])o1	inactive	> 2.8	–	–
CCCCCCCSCC(=O)c1ccccc1O	inactive	> 2.8	inactive	inactive
O=C(O)c1c(O)cccc1CCCCCO	inactive	> 2.8	inactive	inactive

More lines, now with the values ahead:

inhibition [1]	logIC50 [2]	inhibition [3]	inhibition [4]	SMILES
> 50%	2.42	85%	–	CCCCCCCCCCCCCCCc1ccc(O)c(C(=O)O)c1
–	–	97%	–	CCCCCCCCCCCCCCCc1cccc(O)c1C(=O)O
> 50%	2.09	88%	–	CCCCCCCCCCc1cccc(O)c1C(=O)O
inactive	> 2.8	inactive	inactive	CCCCCc1ccc(O)c(C(=O)O)c1
> 50%	2.28	95%	–	CCCCCCCCCCc1ccc(O)c(C(=O)O)c1
